Assay results taken from ChEMBL document CHEMBL1151267, “Nematicidal epipolysulfanyldioxopiperazines from Gliocladium roseum” (2005).
≈ marks a conversion by molar mass, not a printed value.

What was measured:
Type in all cases: functional
Details in all cases: read-out: ED50 (the source's name)
Caenorhabditis elegans = test: Antinematodal activity against Caenorhabditis elegans after 24 hrs by microscopy
Procedure, shortened: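 C. elegans were grown on NG agar carrying an E. coli strain, kept at room temperature and subcultured before the assay. Worms in physiological saline were diluted to 20-25 per 48 μL, with three wells per treatment. Each well received 2 μL of 50% DMSO or 50% DMSO containing compound. Plates were covered in a humid chamber, and dead worms were counted by microscopy after 24 h.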

Panagrellus redivivus = test: Antinematodal activity against Panagrellus redivivus after 24 hrs by microscopy
Procedure, shortened: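 P. redivivus were kept in aseptic liquid Basal Heme medium at room temperature and subcultured before testing. Worms were suspended in physiological saline and diluted to 20-25 per 48 μL aliquot, with triplicate wells per treatment. 2 μL of 50% DMSO, alone or with compound, was added. Plates were covered and humidified, and mortality was scored microscopically at 24 h.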

[1] = system: Bursaphelenchus xylophilus; test: Antinematodal activity against Bursaphelenchus xylophilus after 24 hrs by microscopy
Procedure, shortened: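 B. xylophilus were grown on PDB agar carrying Botrytis cinerea, kept at room temperature and subcultured before the assay. They were diluted in physiological saline to 20-25 worms per 48 μL and dispensed into three wells per treatment. 2 μL of 50% DMSO, with or without compound, was added. Plates were covered and held in a humid chamber. Dead worms were counted microscopically at 24 h.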

Row | Structure (SMILES) | EC50 (Caenorhabditis elegans) [µg/mL] | EC50 (Panagrellus redivivus) [µg/mL] | EC50 [1] [µg/mL]
1 | CN1C(=O)[C@]23SS[C@]1(C)C(=O)N2[C@H]1Nc2ccccc2[C@@]1(c1c[nH]c2ccccc12)[C@@H]3O [GLIOCLADINE C] | 200 (≈ 431 µM) | 250 (≈ 538 µM) | > 400
2 | CN1C(=O)[C@]23SSSS[C@]1(C)C(=O)N2[C@H]1Nc2ccccc2[C@@]1(c1c[nH]c2ccccc12)[C@@H]3O [GLIOCLADINE E] | 200 (≈ 378 µM) | 250 (≈ 473 µM) | > 400
3 | CN1C(=O)[C@@]23C[C@]4([C@@]56c7ccccc7N[C@@H]5N5C(=O)[C@@]7(C)SS[C@]5(C(=O)N7C)[C@H]6O)c5ccccc5N[C@@H]4N2C(=O)[C@]1(C)SS3 | 10 (≈ 14.7 µM) | 40 (≈ 58.7 µM) | > 400
4 | CN1C(=O)C23SSSS[C@]1(C)C(=O)N2[C@H]1Nc2ccccc2[C@@]1([C@@]12c4ccccc4N[C@@H]1N1C(=O)[C@@]4(C)SS[C@]1(C(=O)N4C)[C@H]2O)[C@@H]3O [GLIOCLADINE B] | 30 (≈ 39.4 µM) | 25 (≈ 32.9 µM) | > 400
5 | CN1C(=O)[C@]23SSS[C@]1(C)C(=O)N2[C@H]1Nc2ccccc2[C@@]1([C@@]12c4ccccc4N[C@@H]1N1C(=O)[C@@]4(C)SS[C@]1(C(=O)N4C)[C@H]2O)[C@@H]3O [GLIOCLADINE A] | 25 (≈ 34.3 µM) | 50 (≈ 68.6 µM) | > 400
6 | CN1C(=O)[C@]23SSS[C@]1(C)C(=O)N2[C@H]1Nc2ccccc2[C@@]1(c1c[nH]c2ccccc12)[C@@H]3O [GLIOCLADINE D] | 200 (≈ 403 µM) | 250 (≈ 503 µM) | > 400
7 | CN1C(=O)[C@]23SS[C@@]1(C)C(=O)N2[C@H]1Nc2ccccc2[C@@]1([C@@]12c4ccccc4N[C@@H]1N1C(=O)[C@@]4(C)SS[C@]1(C(=O)N4C)[C@H]2O)[C@@H]3O [VERTICILLIN A] | 30 (≈ 43.1 µM) | 80 (≈ 115 µM) | > 400
8 | CC[C@@]12SS[C@]3(C(=O)N1C)[C@@H](O)[C@]1([C@@]45c6ccccc6N[C@@H]4N4C(=O)[C@@]6(C)SS[C@]4(C(=O)N6C)[C@H]5O)c4ccccc4N[C@@H]1N3C2=O | 50 (≈ 70.3 µM) | 80 (≈ 113 µM) | > 400
